Data taken from ChEMBL document CHEMBL1124270, “Quinolone antibacterial agents. Synthesis and structure-activity relationships of 8-substituted quinoline-3-carboxylic acids and 1,8-naphthyridine-3-carboxylic acids” (1988).
Converted amounts (≈) assume the structure as drawn.

Key:
Type in all cases: functional
[1] = tested on: Escherichia coli; assay: Minimum inhibitory concentration against Escherichia coli vogel in vitro.
[2] = tested on: Pseudomonas aeruginosa; assay: Minimum inhibitory concentration against Pseudomonas aeruginosa UI-18 in vitro.
[3] = tested on: Streptococcus pneumoniae; assay: In vivo potency against Streptococcus pneumoniae using mouse protection assay following s.c. administration.; details: sc, read-out: PD50
[4] = tested on: Mus musculus; assay: In vivo potency against Escherichia coli vogel using mouse protection assay when given perorally; details: po, read-out: PD50
[5] = tested on: Mus musculus; assay: In vivo potency against Escherichia coli vogel using mouse protection assay when given subcutaneously; details: sc, read-out: PD50
[6] = tested on: Streptococcus pneumoniae; assay: Minimum inhibitory concentration against Streptococcus pneumoniae SV-1 in vitro.
[7] = tested on: Klebsiella pneumoniae; assay: Minimum inhibitory concentration against Klebsiella pneumoniae MGH-2 in vitro.
[8] = tested on: Staphylococcus aureus; assay: In vivo potency against Staphylococcus aureus using mouse protection assay following s.c. administration.; details: sc, read-out: PD50
[9] = tested on: Streptococcus pneumoniae; assay: In vivo potency against Streptococcus pneumoniae using mouse protection assay following p.o. administration.; details: po, read-out: PD50
[10] = tested on: Staphylococcus aureus; assay: In vivo potency against Staphylococcus aureus using mouse protection assay following p.o. administration.; details: po, read-out: PD50
[11] = tested on: Staphylococcus aureus; assay: Minimum inhibitory concentration against Staphylococcus aureus H228 in vitro.
[12] = tested on: Enterobacter cloacae; assay: Minimum inhibitory concentration against Enterobacter cloacae HA 2646 in vitro.
[13] = tested on: Streptococcus pyogenes; assay: Minimum inhibitory concentration against Streptococcus pyogenes C203 in vitro.
[14] = tested on: Escherichia coli; assay: Minimum concentration needed to produce linear DNA at an intensity relative to oxolinic at 10 ug/mL in Escherichia coli H560 in vitro.
How it was run: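 DNA gyrase cleavage test, run as previously described: end point is the lowest drug level (µg/mL) that yields linear DNA at a band intensity matching oxolinic acid at 10 µg/mL. Values come from duplicate or triplicate experiments and are stated as accurate to ±50%.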

[15] = tested on: Staphylococcus aureus; assay: Minimum inhibitory concentration against Staphylococcus aureus UC-76 in vitro.
[16] = tested on: Providencia rettgeri; assay: Minimum inhibitory concentration against Providencia rettgeri H1771 in vitro.
[17] = tested on: Enterococcus faecalis; assay: Minimum inhibitory concentration against Streptococcus faecalis MGH-2 in vitro.
[18] = tested on: Escherichia coli; assay: Minimum inhibitory concentration against Escherichia coli H560 in vitro.
[19] = tested on: Mus musculus; assay: In vivo potency against Staphylococcus aureus using mouse protection assay when given orally; details: po, read-out: PD50
[20] = tested on: Mus musculus; assay: In vivo potency against Streptococcus pneumoniae using mouse protection assay when given orally; details: po, read-out: PD50

Row | Compound | MIC [1] [µg/mL] | MIC [2] [µg/mL] | ED50 [3] [mg/kg] | ED50 [4] [mg/kg] | ED50 [5] [mg/kg] | MIC [6] [µg/mL] | MIC [7] [µg/mL] | ED50 [8] [mg/kg] | ED50 [9] [mg/kg] | ED50 [10] [mg/kg] | MIC [11] [µg/mL] | MIC [12] [µg/mL] | MIC [13] [µg/mL] | DNA cleavage conc (gyrase) [14] [µg/mL] | MIC [15] [µg/mL] | MIC [16] [µg/mL] | MIC [17] [µg/mL] | MIC [18] [µg/mL] | ED50 [19] [mg/kg] | ED50 [20] [mg/kg]
1 | CCNCC1CCN(c2nc3c(cc2F)c(=O)c(C(=O)O)cn3C2CC2)C1 (stereo not drawn) | 0.1 (≈ 0.267 µM) | 0.8 (≈ 2.14 µM) | 6 | 7 | 1 | 0.1 (≈ 0.267 µM) | 0.1 (≈ 0.267 µM) | 15 | 16 | 62 | 0.1 (≈ 0.267 µM) | 0.2 (≈ 0.534 µM) | 0.1 (≈ 0.267 µM) | 0.75 | 0.05 (≈ 0.134 µM) | 0.8 (≈ 2.14 µM) | 0.1 (≈ 0.267 µM) | 0.05 (≈ 0.134 µM) | – | –
2 | CNCC1CCN(c2c(F)cc3c(=O)c(C(=O)O)cn(C4CC4)c3c2F)C1 (stereo not drawn) | 0.05 (≈ 0.132 µM) | 0.2 (≈ 0.53 µM) | – | 2 | – | 0.006 (≈ 0.0159 µM) | 0.05 (≈ 0.132 µM) | – | – | – | 0.025 (≈ 0.0662 µM) | 0.025 (≈ 0.0662 µM) | 0.006 (≈ 0.0159 µM) | 0.25 | 0.013 (≈ 0.0344 µM) | 0.2 (≈ 0.53 µM) | 0.013 (≈ 0.0344 µM) | 0.006 (≈ 0.0159 µM) | 22 | 2
3 | CN(C)CC1CCN(c2nc3c(cc2F)c(=O)c(C(=O)O)cn3C2CC2)C1 (stereo not drawn) | 0.05 (≈ 0.134 µM) | 0.4 (≈ 1.07 µM) | 7 | 2 | 1 | 0.05 (≈ 0.134 µM) | 0.2 (≈ 0.534 µM) | 27 | 7 | 31 | 0.1 (≈ 0.267 µM) | 0.1 (≈ 0.267 µM) | 0.1 (≈ 0.267 µM) | 0.75 | 0.05 (≈ 0.134 µM) | 0.8 (≈ 2.14 µM) | 0.2 (≈ 0.534 µM) | 0.05 (≈ 0.134 µM) | – | –
4 | CCNCC1CCN(c2c(F)cc3c(=O)c(C(=O)O)cn(C4CC4)c3c2F)C1 (stereo not drawn) [PD-117558] | 0.05 (≈ 0.128 µM) | 0.4 (≈ 1.02 µM) | 2 | 4 | 1 | 0.025 (≈ 0.0639 µM) | 0.1 (≈ 0.255 µM) | 40 | 3 | 59 | 0.025 (≈ 0.0639 µM) | 0.1 (≈ 0.255 µM) | 0.025 (≈ 0.0639 µM) | 0.25 | 0.006 (≈ 0.0153 µM) | 0.2 (≈ 0.511 µM) | 0.025 (≈ 0.0639 µM) | 0.025 (≈ 0.0639 µM) | – | –
5 | O=C(O)c1cn(C2CC2)c2c(F)c(N3CCNCC3)c(F)cc2c1=O | 0.1 (≈ 0.286 µM) | 0.2 (≈ 0.573 µM) | 29 | 0.5 | 0.3 | 0.8 (≈ 2.29 µM) | 0.1 (≈ 0.286 µM) | 3 | 59 | 7 | 0.4 (≈ 1.15 µM) | 0.05 (≈ 0.143 µM) | 0.8 (≈ 2.29 µM) | 0.5 | 0.1 (≈ 0.286 µM) | 0.1 (≈ 0.286 µM) | 0.4 (≈ 1.15 µM) | 0.025 (≈ 0.0716 µM) | – | –
6 | NC1CCN(c2nc3c(cc2F)c(=O)c(C(=O)O)cn3C2CC2)C1 (stereo not drawn) | 0.013 (≈ 0.0391 µM) | 0.05 (≈ 0.15 µM) | 33 | 2 | 0.6 | 0.2 (≈ 0.602 µM) | 0.025 (≈ 0.0752 µM) | 3 | 58 | 7 | 0.2 (≈ 0.602 µM) | 0.05 (≈ 0.15 µM) | 0.2 (≈ 0.602 µM) | 1 | 0.013 (≈ 0.0391 µM) | 0.1 (≈ 0.301 µM) | 0.2 (≈ 0.602 µM) | 0.006 (≈ 0.0181 µM) | – | –
7 | CN(C)CC1CCN(c2c(F)cc3c(=O)c(C(=O)O)cn(C4CC4)c3c2F)C1 (stereo not drawn) | 0.2 (≈ 0.511 µM) | 0.8 (≈ 2.04 µM) | 5 | 2 | 1 | 0.05 (≈ 0.128 µM) | 0.2 (≈ 0.511 µM) | 20 | 5 | 45 | 0.025 (≈ 0.0639 µM) | 0.2 (≈ 0.511 µM) | 0.05 (≈ 0.128 µM) | 0.1 | 0.025 (≈ 0.0639 µM) | 0.8 (≈ 2.04 µM) | 0.025 (≈ 0.0639 µM) | 0.025 (≈ 0.0639 µM) | – | –
8 | NCC1CCN(c2nc3c(cc2F)c(=O)c(C(=O)O)cn3C2CC2)C1 (stereo not drawn) | 0.1 (≈ 0.289 µM) | 0.2 (≈ 0.577 µM) | – | 17 | – | 0.1 (≈ 0.289 µM) | 0.1 (≈ 0.289 µM) | – | – | – | 0.2 (≈ 0.577 µM) | 0.1 (≈ 0.289 µM) | 0.025 (≈ 0.0722 µM) | 0.5 | 0.006 (≈ 0.0173 µM) | 0.4 (≈ 1.15 µM) | 0.025 (≈ 0.0722 µM) | 0.025 (≈ 0.0722 µM) | 55 | 100
